ChEMBL document CHEMBL4732044, “Discovery of a promising agent IQZ23 for the treatment of obesity and related metabolic disorders” (Eur J Med Chem, 2020)
Active and inactive are the calls of the source. No cut-off for these calls is given here.

What was measured:
C2C12 = assay: Activation of AMPK pathway in mouse C2C12 cells assessed as increase in glucose uptake at 1 uM after 6 hrs by 2-NBDG/Hoechst 33342 staining based Confocal microscopic method; assay type: cell-based; settings: filed as activator
How it was run: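 C2C12 myoblasts kept in DMEM with 10% FBS and 1% penicillin/streptomycin at 37 °C under 5% CO2.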

3T3-L1 [1] = assay: Lipid lowering activity in mouse 3T3-L1 cells assessed as adipogenic cocktail-induced triglyceride levels at 1 uM incubated for 6 days by GPO-POD assay relative to control; assay type: functional; settings: time 6 day
How it was run: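 Confluent 3T3-L1 cells were treated from day 0 in cocktail (IBMX, dexamethasone, insulin) for 3 days, then re-dosed in insulin medium for 3 more days. For dose–response, concentrations were 0–10 µM (0.01, 0.1, 0.3, 1, 3, 10). On day 6, cells were lysed in 0.2% Triton X-100 and TG was measured by GPO-POD and normalized to BCA protein as % of control. EC50 was fitted from the dose–response. N = 4.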

3T3-L1 [2] = assay: Activation of AMPK pathway in adipogenic cocktail-induced mouse 3T3-L1 cells assessed as decrease in ATP level at 1 uM after 24 hrs; assay type: cell-based; settings: filed as activator
How it was run: (§1)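 Confluent 3T3-L1 pre-adipocytes exposed to adipogenic cocktail (0.5 mM IBMX, 100 ng/mL dexamethasone, 2 µg/mL insulin) with compound at 0.3 or 1 µM for 24 h. ATP quantified with a commercial luminescent kit and normalized to protein.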

3T3-L1 [3] = assay: Activation of AMPK pathway in mouse 3T3-L1 cells assessed as increase in CPT-1beta mRNA expression at 1 uM after 24 hrs by RT-qPCR analysis; assay type: cell-based; settings: filed as activator
[4] = Half life in Sprague-Dawley rat at 2 mg/kg, iv up to 24 hrs by LC-MS/MS analysis; settings: in vivo
[5] = Apparent volume of distribution in Sprague-Dawley rat at 2 mg/kg, iv up to 24 hrs by LC-MS/MS analysis; settings: in vivo, read-out: Vz
[6] = AUC(0 to t) in Sprague-Dawley rat at 2 mg/kg, iv up to 24 hrs by LC-MS/MS analysis; settings: in vivo
3T3-L1 [7] = assay: Activation of AMPK pathway in adipogenic cocktail-induced mouse 3T3-L1 cells assessed as decrease in ATP level at 0.3 to 1 uM after 24 hrs; assay type: cell-based; settings: filed as activator, dose 0.3-1 µM; how it was run: as §1
3T3-L1 [8] = assay: Activation of AMPK pathway in adipogenic cocktail-induced mouse 3T3-L1 cells with SiRNA-induced AMPKalpha knock down assessed as decrease in TG level at 1 uM after 6 days by GPO-POD assay; assay type: cell-based; settings: time 6.0 day
How it was run: (§2)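 3T3-L1 cells at 80% density transfected with 50 nM AMPKα siRNA or negative control for 24 h. Once confluent, differentiated with adipogenic cocktail with or without compound. Protein by Western blot normalized to actin. TG measured by GPO-POD kit, normalized to BCA protein, expressed as % of control.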

3T3-L1 [9] = assay: Activation of AMPK pathway in mouse 3T3-L1 cells assessed as increase in PCG1alpha mRNA expression at 0.3 to 1 uM after 24 hrs by RT-qPCR analysis; assay type: cell-based; settings: filed as activator, dose 0.3-1 µM
Mus musculus [10] = assay: Antiobesity activity in high fat diet-induced obese C57BL/6J mouse model assessed as TG level at 20 mg/kg, ip administered for every other days for 6 weeks by auto-analyzer method (reference value: 1.2 +/- 0.02 mM); assay type: functional
How it was run: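 Male C57BL/6J mice (7–8 weeks) fed HFC diet (60% fat, 1% cholesterol) for up to 14 weeks. From week 9, given 20 mg/kg i.p. every other day for 6 weeks in saline with 10% ethanol and 10% castor oil, or vehicle. Body weight and food intake recorded daily. At end, mice fasted 6 h, anesthetized, and blood collected into EDTA. Plasma chemistry run on an auto-analyzer; insulin by ultra-sensitive ELISA.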

3T3-L1 [11] = assay: Activation of AMPK pathway in mouse 3T3-L1 cells assessed as increase in ACSL mRNA expression at 0.3 to 1 uM after 24 hrs by RT-qPCR analysis; assay type: cell-based; settings: filed as activator, dose 0.3-1 µM
Mus musculus [12] = assay: Antiobesity activity in high fat diet-induced obese C57BL/6J mouse model assessed as decrease in liver weight at 20 mg/kg, ip administered for every other days for 6 weeks; assay type: functional, organism-based
Mus musculus [13] = assay: Antiobesity activity in high fat diet-induced obese C57BL/6J mouse model assessed as decrease in AUC of GTT at 20 mg/kg, ip administered for every other days for 3 weeks by GTT method; assay type: functional, organism-based
How it was run: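 Male C57BL/6J mice on HFC diet dosed i.p. For GTT, after 3 weeks of treatment: 6 h fast, then i.p. glucose 2 g/kg. For ITT, after 6 weeks: 6 h fast, then i.p. insulin 0.4 U/mouse. Tail-vein glucose measured at 0, 15, 30, 60 and 120 min; AUC calculated.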

3T3-L1 [14] = assay: Activation of AMPK pathway in adipogenic cocktail-induced mouse 3T3-L1 cells with SiRNA-induced AMPKalpha knock down assessed as decrease in C/EBPalpha protein expression at 1 uM after 24 hrs by Western blot analysis; assay type: cell-based; how it was run: as §2
[15] = Clearance in Sprague-Dawley rat at 2 mg/kg, iv up to 24 hrs by LC-MS/MS analysis; assay type: ADME, organism-based; settings: in vivo
How it was run: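 Male SD rats (180–220 g, n = 3) received compound in ethanol/saline (5:95), either intravenously at 2 mg/kg or intragastrically at 5 mg/kg. Plasma was sampled at 0, 0.5, 1, 2, 4, 8, 12 and 24 h. Concentrations were measured by LC-MS/MS, and PK parameters were calculated from the concentration–time data.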

Row | Compound | Activity (C2C12) | Activity (3T3-L1 [1]) | Activity (3T3-L1 [2]) | Activity (3T3-L1 [3]) | half-life [4] | Vd [5] | AUC(0-t) at 24 h [6] | Activity (3T3-L1 [7]) | Activity (3T3-L1 [8]) | Activity (3T3-L1 [9]) | Activity (Mus musculus [10]) | Activity (3T3-L1 [11]) | Activity (Mus musculus [12]) | Activity (Mus musculus [13]) | Activity (3T3-L1 [14]) | clearance [15]
1 | CN(C)CCCNc1nc(-c2[nH]c3ccccc3c2C=O)nc2ccccc12 | Active | 20.8% | Active | Active | 3.14 h | 33.8 L/kg | 635 ng·h/mL | – | – | – | – | – | – | – | – | –
2 | COc1ccc2[nH]c(-c3nc(NCCCCN4CCCC4)c4ccccc4n3)c(C=O)c2c1 | – | – | – | – | – | – | – | Active | inactive | Active | 0.92 mM | Active | Active | Active | inactive | 107 mL/min/kg
